T cruzi inh: blocks replication of Trypanosoma cruzi | T. cruzi beta-gal in NIH3T3, luminescence, 90 h | 1.4% of 300,000 active | inhibition, % (no concentration beside the values);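 active = mean inhibition across valid replicates above about 55%, limit read from the data; inconclusive = mean below that limit but half or more replicates reach it; inactive = mean below it, under half of replicates reach it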;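 note: signal also drops with host cell toxicity which is not excluded here; 0% = plate median of DMSO wells and 100% = zero luminescence signal; higher percent means less beta-gal luminescence so fewer parasites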
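System: mouse NIH/3T3 fibroblasts infected with β-gal-expressing T. cruzi Tulahuen C4 / Input: NIH/3T3 cells, 5,000 per well / Buffer or medium: Low-serum DMEM with 2% FBS / Probe or stimulus: 5000 reporter trypomastigotes per well / Schedule: ≥90 h infection period, 3 h prior cell attachment / Measured by: GalScreen luminescence, 60 min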
HIF activator: HIF pathway transcriptional activation. activation, % at 7.5 µM (by protocol). 0.32% of 300,000 active. AID 1910. U2OS HRE-luciferase reporter, luminescence; normalized: DMSO 0%, desferrioxamine 100%;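 active = mean activation of at least 10% of the iron chelator positive control signal, with at least half of replicates also reaching 10%; inconclusive = mean and replicate majority disagree about reaching 10%; inactive = mean and most replicates under 10%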
Beta cell apopt: blocks beta cell apoptosis; protection from apoptosis, % (concentration not given with the values); 0.8% of 300,000 active; INS-1E cytokine-induced death, ATP luminescence, 48 h; percent of positive-control rescue, neutral wells zero;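 active = Every replicate reaches about 75%, or at least half do and their mean reaches it too, limit read from the data; inconclusive = At least half of replicates reach the limit but their mean does not; inactive = Under half of replicates reach the limit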;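 note: 0% = cytokine-treated negative control wells and 100% = positive control rescue; higher means more ATP so stronger rescue from cytokine killing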
A1 inh: inhibitors of the anti-apoptotic protein A1, read as caspase activation. MEF A1-2A-BIM cells, Caspase-Glo 3/7 luminescence, 3 h; percent of clofoctol response, vehicle zero. AID 2462. 0.066% of 330,000 active. caspase activation, % (test concentration not listed);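 active = over half of replicate activation scores above 10%, or exactly half above 10 with the replicate mean above 10; inconclusive = replicate mean below 10 yet half the replicates above 10; inactive = over half of replicates below 10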
KLF5 inh: inhibitors of KLF5 expression. DLD-1 KLF5 promoter-luciferase reporter, luminescence. inhibition, % at 5 µM. 0.23% of 290,000 active;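 active = inhibition above a per-plate limit of that plate's mean compound inhibition plus 3 SD, cut at about 60% in these data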;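 note: 0% = DMSO wells and 100% = LY294002 at 200 µM; higher means less KLF5 promoter-driven luciferase light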
The depositor's hits bear a star; ? = inconclusive; . = not tested or not shown. An excerpt weighted towards active compounds, which were near 2.3% of everything screened.

SMILES | T cruzi inh | HIF activator | Beta cell apopt | A1 inh | KLF5 inh
Cc1ccc(N(CC(=O)NC2CCCCC2)C(=O)CNC(=O)c2ccco2)cc1C | 6.0 | 0.0 | -2.1 | -0.1 | -7.0
Cc1cc(C)nc(NS(=O)(=O)c2ccc(NC(=O)c3cccs3)cc2)n1 | -2.4 | -0.2 | -2.2 | 0.9 | 1.6
CCOc1ccc(S(=O)(=O)N(CC)CC(=O)NCc2cccnc2)cc1 | -14.5 | -0.4 | 3.1 | -0.4 | -17.0
COC(=O)CCN1CCC(c2cc(-c3cccc(C(F)(F)F)c3)n[nH]2)CC1 | 8.8 | -5.0 | -5.6 | -0.6 | -0.7
COc1ccccc1-c1cc(C(F)(F)F)nc(S(=O)(=O)CCCC(=O)O)n1 | -17.2 | 1.1 | -6.4 | -0.4 | -17.8
CCc1nc(SCC(=O)NC2CC2)c2c(C)c(C)sc2n1 | 9.7 | -0.6 | . | -0.5 | -19.0
N#C/C(=N\Nc1cccc([N+](=O)[O-])c1)C(=O)c1ccc(Br)cc1 | 27.6 | -0.3 | 104.2* | 0.4 | -9.8
CC(=O)Nc1cccc(NC(=O)Cc2nc(-c3ccccc3)sc2-c2ccc(C)cc2)c1 | 42.3 | 0.1 | 1.8 | 0.7 | -31.1
O=C(N/N=C/c1cc(Cl)ccc1O)c1ccccc1Br | 18.3 | 10.4* | 109.5* | 1.5 | 29.8
CC(C)c1cccc(-c2ccc3c(c2)S(=O)(=O)c2cccc(C(=O)NCc4ccccc4)c2C3=O)c1 | . | . | 15.5 | 2.4 | .
CN1CCN(C(c2ccc(C(F)(F)F)cc2)c2ccc3cccnc3c2O)CC1 (centres undefined) | 71.0* | 5.0 | 80.5* | 0.3 | 48.1
O=C(COC(=O)Cc1ccccc1F)NC(=O)NC1CCCC1 | . | . | 0.3 | 0.4 | .
c1ccc(-c2nnc(-c3ccccn3)nc2NC2CCCCC2)cc1 | 53.7 | 472.3* | 95.7* | 0.4 | 29.9
O=C(C1=C[C@@H](c2csc3ccccc23)C[C@@H](OCc2ccc(CO)cc2)O1)N1CCN(Cc2ccc3c(c2)OCO3)CC1 | 22.0 | 0.8 | 27.0 | 1.5 | -10.2
CCOc1ccc(C(=O)NCC2CCCO2)cc1OCC (centres undefined) | -1.4 | 11.3* | -7.7 | 0.8 | -6.4
O=C(COC(=O)c1ccc([N+](=O)[O-])o1)NC1CCCc2ccccc21 (centres undefined) | . | . | 1.1 | -0.5 | .
CC1CN(CCOCCSc2ccccc2)CC(C)O1 (centres undefined) | 50.9 | -0.2 | 3.4 | 0.8 | -3.2
O=[N+]([O-])c1ccc(Cl)c(-c2ccc(/C=N/c3c(-c4ccco4)nc4ccccn34)o2)c1 | -11.5 | 0.3 | -1.0 | -0.2 | -41.2
COc1cc(NC(=O)c2ccc(=O)[nH]n2)cc(OC)c1OC | -1.1 | -2.0 | -3.2 | -0.4 | -25.1
Cc1cc(OCc2nc(-c3ccc(NC(=O)c4cccnc4)cc3)no2)ccc1Cl | -0.9 | -0.2 | 125.5* | 0.2 | -20.6
COc1ccc(N=C2S/C(=C\c3ccc(N4CCOCC4)o3)C(=O)N2CCc2c[nH]c3ccccc23)cc1 | 56.4* | -3.7 | 104.7* | 0.3 | -6.7
COc1cc(NC(=O)c2ccc([N+](=O)[O-])o2)ccc1NC(=O)c1cccs1 | 85.6* | -0.1 | 77.7* | 0.1 | -31.7
CC1CCC(C(C)C)C(OCC(O)CNC(C)C)C1 (centres undefined) | 3.0 | -0.3 | 15.3 | 0.6 | -7.8
COc1ccc(-c2ccc3c(c2)S(=O)(=O)c2cccc(C(=O)NCc4ccccc4Cl)c2C3=O)cc1OC | . | . | 14.1 | -0.1 | .
CCCCCCCn1c2c(c(=N)c3c1CCC3)CCCC2 | 58.7* | -0.3 | . | . | 58.5
C=CC[n+]1c(-c2ccc(Cl)cc2Cl)csc1Nc1c(C)n(C)n(-c2ccccc2)c1=O | 32.5 | -0.1 | 18.3 | 0.4 | -9.5
C#CCOCCOCCOCCNc1nc(N2CCN(C(=O)CCCCCCCCCCNC(=O)Cn3cc(C[C@@H](C)O)nn3)CC2)nc(N2CCN(C(=O)CCCCCCCCCCNC(=O)[C@H](CCCCN)n3cc(CCCC(=O)O)nn3)CC2)n1 | . | . | 1.4 | -0.2 | .
CCC1CCCCN1CCCNC(=O)c1ccc(CS(=O)(=O)c2ccccc2OC)o1 (centres undefined) | 2.8 | -0.2 | 3.9 | 0.4 | -17.7
c1ccc(CNc2nc(NCc3ccccc3)c3ccccc3n2)cc1 | 38.2 | -5.2 | 114.5* | -0.2 | 0.6
O=C(c1cccc(Br)c1)N1CCN(c2ccccn2)CC1 | . | -0.2 | -2.1 | -1.1 | .

Screening data deposited in PubChem BioAssay by several laboratories.
